Measurements of several laboratories.
Compare with care: the assays were run in different laboratories.
Target: Serine/threonine-protein kinase D2 (PRKD2, Homo sapiens, UniProt Q9BZL6)
One construct used (Q9BZL6 1-878): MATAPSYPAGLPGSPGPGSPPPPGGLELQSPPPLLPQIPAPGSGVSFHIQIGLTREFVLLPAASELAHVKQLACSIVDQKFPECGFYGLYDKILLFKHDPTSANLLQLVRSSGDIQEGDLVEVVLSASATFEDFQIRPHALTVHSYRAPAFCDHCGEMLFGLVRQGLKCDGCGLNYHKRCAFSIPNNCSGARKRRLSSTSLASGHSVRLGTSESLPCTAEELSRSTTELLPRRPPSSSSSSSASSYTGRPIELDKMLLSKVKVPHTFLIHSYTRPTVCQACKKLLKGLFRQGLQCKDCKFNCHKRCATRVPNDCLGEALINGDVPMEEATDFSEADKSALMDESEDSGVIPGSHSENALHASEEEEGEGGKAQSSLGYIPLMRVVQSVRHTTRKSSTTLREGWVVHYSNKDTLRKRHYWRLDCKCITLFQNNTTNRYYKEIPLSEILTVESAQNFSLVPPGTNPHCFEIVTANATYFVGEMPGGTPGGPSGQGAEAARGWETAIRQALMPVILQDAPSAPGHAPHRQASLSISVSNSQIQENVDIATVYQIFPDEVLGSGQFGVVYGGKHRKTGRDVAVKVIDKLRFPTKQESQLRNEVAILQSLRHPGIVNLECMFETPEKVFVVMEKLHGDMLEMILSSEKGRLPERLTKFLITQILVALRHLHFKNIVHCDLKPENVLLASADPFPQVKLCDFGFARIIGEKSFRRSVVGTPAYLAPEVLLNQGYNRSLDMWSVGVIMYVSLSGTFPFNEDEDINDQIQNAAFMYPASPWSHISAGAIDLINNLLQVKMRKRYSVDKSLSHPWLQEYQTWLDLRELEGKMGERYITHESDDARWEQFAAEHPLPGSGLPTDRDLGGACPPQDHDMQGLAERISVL

COc1cc(-c2cn(C3CCc4ccccc4N(CC(F)(F)F)C3=O)nn2)ccc1-n1ccc(C)n1 (stereo not drawn)
remaining binding (cell-free assay, competition with immobilised ligand; 1 µM): 86%

Cc1cc(NC(=O)c2cccc3cc(-c4cccc5[nH]nc(N)c45)ccc23)ccc1F
activity vs control (enzyme activity, inhibitor; 0.1 µM): 91%

CC(C)CC(=O)N1CCc2nc(-c3ccc(Br)cc3)nc(N(C)Cc3ccccc3)c2C1
remaining binding (cell-free assay, competition with immobilised ligand; 0.1 µM): 100%

CNC(=O)c1cc(Oc2ccc(NC(=O)Nc3ccc(Cl)c(C(F)(F)F)c3)cc2)ccn1
inhibition (enzyme activity, inhibitor; 10 µM): 15%

Cc1cc(C)c(-n2ccn3nc(-c4cccnc4)cc23)cc1NC(=O)c1cc(C#N)cc(S(F)(F)(F)(F)F)c1
remaining binding (cell-free assay, competition with immobilised ligand; 0.1 µM): 100%

CCN(CC)c1ccc(C2=NNC(=O)CC2C)cc1[N+](=O)[O-] (stereo not drawn)
remaining activity (enzyme activity, inhibitor; 10 µM): 106%

Cc1sc(C(=O)NC2COC2)cc1-n1cc(NC(=O)Nc2c(F)cccc2Cl)cn1
remaining activity (enzyme activity, inhibitor; 10 µM): 95.7%

Cn1cncc1C1=CN(c2ncnc3[nH]cnc23)CCS1
inhibition (enzyme activity, inhibitor, radiometric; 50 nM): 38.2%

Cn1nc(C(=O)NCc2ccc(C(=O)O)cc2)cc1-c1ccc2[nH]ccc2c1
remaining binding (cell-free assay, competition with immobilised ligand; 0.1 µM): 100%

Cc1ccc(Nc2nccc(N(C)c3ccc4c(C)n(C)nc4c3)n2)cc1S(N)(=O)=O
inhibition (enzyme activity, inhibitor; 10 µM): 15%

Cn1c2c(c3ccc(Cl)c(Cl)c31)C(C#N)C1(CCOCC1)NC2=O (stereo not drawn)
ΔTm (thermal stability, DSF; 10 µM): -0.1 °C

CCN(CC)CCNC(=O)c1c(C)[nH]c(/C=C2\C(=O)Nc3ccc(F)cc32)c1C
inhibition (enzyme activity, inhibitor; 10 µM): 88%

C[C@@]1(Cc2ccc(C#N)cc2)C(=O)N(c2cc(Cl)cc(Cl)c2)c2ncc(C(=O)NC3(c4nc(C5CCC5)no4)CC3)n21
remaining binding (cell-free assay, competition with immobilised ligand; 1 µM): 100%

Cn1c2c(c3ccc(Cl)c(Cl)c31)C(C#N)C1(CCN(C(=O)OC(C)(C)C)CC1)NC2=O (racemic)
ΔTm (thermal stability, DSF; 10 µM): 0 °C

Cc1ccc(NC(=O)c2ccc(C)c(C(F)(F)F)c2)cc1C#Cc1nn(C2CCC(O)CC2)c2ncnc(N)c12 (stereo not drawn)
remaining signal (cell-free assay; 10 µM): 108%

COc1ccc(COc2ccc(Cc3cnc(N)nc3N)cc2OC)cc1
remaining signal (cell-free assay; 0.5 µM): 99.4%

CSc1cccnc1N1CCN(Cc2nc3ccccc3[nH]2)CC1
remaining binding (cell-free assay, competition with immobilised ligand; 1 µM): 100%

COc1cc2ncnc(Nc3ccc(Oc4ccccc4)c(C)c3C)c2cc1OC
inhibition (enzyme activity, inhibitor; 1 µM): 2%

Cn1cnc(Br)c1C1=CN(c2ncnc3[nH]cnc23)CCS1
inhibition (enzyme activity, inhibitor, radiometric; 2 µM): 95.6%

CCOc1cc(-c2nncn2C)ccc1Nc1ncc2cc(C)nc(NCC(C)(C)C)c2n1
inhibition (enzyme activity, inhibitor, FRET; 1 µM): < 15%

CCN1CCC2(CC1)NC(=O)c1c(c3ccc(Cl)c(Cl)c3n1C)C2C#N (racemic)
ΔTm (thermal stability, DSF; 10 µM): 0.6 °C

CN([C@@H]1CCc2c(CC(=O)O)c3ccccc3n2C1)S(=O)(=O)c1ccc(F)cc1
remaining binding (cell-free assay, competition with immobilised ligand; 1 µM): 100%

CC(C)(C)c1nc2c(s1)c1nc(N)ncc1c1ccc(NS(=O)(=O)c3c(F)cccc3F)c(F)c12
remaining activity (enzyme activity, inhibitor, radiometric; 1 µM): 79%

COc1cccc(CNC(=O)c2nc3scc(COCc4ccc(C(=O)O)cc4)c3c(=O)[nH]2)c1
remaining binding (cell-free assay, competition with immobilised ligand; 1 µM): 100%

Cc1ccc(C(=O)Nc2ccc(CN3CCN(C)CC3)c(C(F)(F)F)c2)cc1C#Cc1cnc2cccnn12
remaining activity (enzyme activity, inhibitor; 23.5 nM): 95%

Cc1ccc(C(=O)NCc2ccsc2)cc1C#Cc1cn(C(C)C)c2ncnc(N)c12
activity vs control (enzyme activity, inhibitor; 1 µM): 71%

CCCCNc1ncc2c(-c3ccc(F)cc3)nn(C[C@H]3CC[C@H](N)CC3)c2n1
inhibition (target engagement in cells, inhibitor, chemoproteomics; 20 mM): 28.3%

Cc1cnc(NC2CCOCC2)nc1-n1cnc(C(=O)NC(CN)c2cc(F)cc(Cl)c2)c1 (stereo not drawn)
remaining activity (enzyme activity, inhibitor, radiometric; 1 µM): 5%

Cn1c2c(c3ccc(Cl)c(Cl)c31)C(C#N)C1(CCCCC1)NC2=O (racemic)
ΔTm (thermal stability, DSF; 10 µM): 0.1 °C

COc1cc(Cl)c(C(=O)N[C@@H](CN[C@H]2CC[C@@H](N)CC2)Cc2ccc(C#N)cc2)cc1-c1ccc(CN[C@H](C)c2ccc(C)cc2)o1
remaining activity (enzyme activity, inhibitor; 1 µM): 109%

N#CC1c2c([nH]c3c(Cl)c(Cl)ccc23)C(=O)NC12CCCCC2 (racemic)
ΔTm (thermal stability, DSF; 10 µM): 0.1 °C

COc1cccc2c(NCc3ccccc3)nc(-n3c(N)nc4ccccc43)nc12
inhibition (target engagement in cells, inhibitor, chemoproteomics; 20 mM): -4.3%

O=C1NC(=O)c2cc(Nc3ccc(F)cc3)c(Nc3ccc(F)cc3)cc21
remaining signal (cell-free assay; 0.5 µM): 86.8%
